Assay results: ChEMBL document CHEMBL4706649, “Design, synthesis and biological evaluation of new benzoxazolone/benzothiazolone derivatives as multi-target agents against Alzheimer's disease” (Eur J Med Chem, 2021)
Activity calls are given as the source filed them. No cut-off for these calls is given here.

Key:
[1] = target: Acetylcholinesterase (Electrophorus electricus) (UniProt O42275); experiment: Inhibition of electric eel AChE at 100 uM using acetylthiocholine iodide as substrate preincubated for 10 mins followed by substrate addition and measured for 10 mins by Ellman's method relative to control; conditions: time 20.0 min
Procedure, shortened: (§1)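 Ellman single-concentration screen in 50 mM Tris-HCl pH 8.0 with DTNB (6.8 mM stock) and 1% DMSO. Enzyme solution 0.4 U/mL AChE or 0.8 U/mL BChE. Compound and enzyme preincubated 10 min at 25 °C, then ATI (10 mM stock) or BTI (30 mM stock) added. A412 followed for 10 min, blank-subtracted, % inhibition versus no-compound control. Triplicate.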

[2] = target: Cholinesterase (Equus caballus) (UniProt P81908); experiment: Inhibition of equine serum BChE at 100 uM using butyrylthiocholine iodide as substrate preincubated for 10 mins followed by substrate addition and measured for 10 mins by Ellman's method relative to control; conditions: time 20.0 min; procedure, shortened: as §1
Cholinesterase [3] = target: Cholinesterase (Equus caballus, UniProt P81908); experiment: Inhibition of equine serum BChE using butyrylthiocholine iodide as substrate preincubated for 10 mins followed by substrate addition and measured for 10 mins by Ellman's method
Procedure, shortened: (§2)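 BChE (0.8 U/mL solution) preincubated with inhibitor 10 min at 25 °C in Tris-HCl pH 8.0 with DTNB and 1% DMSO, then BTI (30 mM stock) added. A412 read over 10 min, blank-corrected. IC50 from log[inhibitor] versus % inhibition. Triplicate, mean ± SD.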

Cholinesterase [4] = target: Cholinesterase (Homo sapiens, UniProt P06276); experiment: Inhibition of recombinant human BChE using butyrylthiocholine iodide as substrate preincubated for 10 mins followed by substrate addition and measured for 10 mins by Ellman's method; procedure, shortened: as §2
Homo sapiens [5] = organism: Homo sapiens; experiment: Reversible inhibition of recombinant human BChE assessed as residual activity at 0.1 times IC50 using butyrylthiocholine iodide as substrate preincubated for 30 mins followed by 100-fold dilution in presence of substrate and measured after 15 mins by Ellman's method relative to control; conditions: time 45.0 min
Homo sapiens [6] = organism: Homo sapiens; experiment: Reversible inhibition of recombinant human BChE assessed as residual activity at IC50 using butyrylthiocholine iodide as substrate preincubated for 30 mins followed by 100-fold dilution in presence of substrate and measured after 15 mins by Ellman's method relative to control; conditions: time 45.0 min
[7] = Antioxidant activity assessed as trolox equivalent of AAPH radical scavenging activity at 10 uM measured every min for 90 mins by ORAC-FL assay; type: functional
Procedure, shortened: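 ORAC-FL in 75 mM phosphate buffer pH 7.4. Sample and fluorescein (150 nM final) preincubated 15 min at 37 °C, then AAPH (12 mM final) added. Fluorescence (ex 485/em 535 nm) read each minute for 90 min. Net AUC after blank subtraction, converted to Trolox equivalents from a Trolox curve (0.5–8, final; Trolox = 1). Duplicate wells, three independent assays.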

THP-1 [8] = experiment: Antiinflammatory activity in LPS-induced human THP-1 cells assessed as reduction in IL1beta release at 10 uM peincubated for 1 hr followed by LPS stimulation and measured after 24 hrs by EIA; type: functional, cell-based; conditions: time 25.0 hrs
Procedure, shortened: (§3)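 THP-1 cells grown in RPMI 1640 with 10% FCS, penicillin and streptomycin at 37 °C, 5% CO2, then plated overnight at 4×10⁴ cells/well. Test compound added 1 h before 100 ng/ml E. coli O111:B4 LPS; 24 h incubation. Untreated and LPS-only controls. […]; cytokine read by EIA at 450 nm against a standard curve. At least triplicate.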

THP-1 [9] = experiment: Antiinflammatory activity in LPS-induced human THP-1 cells assessed as reduction in IL6 release at 10 uM peincubated for 1 hr followed by LPS stimulation and measured after 24 hrs by EIA; type: functional, cell-based; conditions: time 25.0 hrs; procedure, shortened: as §3
THP-1 [10] = experiment: Antiinflammatory activity in LPS-induced human THP-1 cells assessed as reduction in TNFalpha release at 10 uM peincubated for 1 hr followed by LPS stimulation and measured after 24 hrs by EIA; type: functional, cell-based; conditions: time 25.0 hrs; procedure, shortened: as §3
THP-1 [11] = experiment: Antiinflammatory activity in LPS-induced human THP-1 cells assessed as reduction in nitric oxide release at 10 uM peincubated for 1 hr followed by LPS stimulation and measured after 24 hrs by ELISA; type: functional, cell-based; conditions: time 25.0 hrs
Procedure, shortened: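 THP-1 cells plated overnight at 4×10⁴ cells/well, given test compound 1 h before 100 ng/ml LPS (E. coli O111:B4), then incubated 24 h. Cell-free supernatants stored at −20 °C, then NO measured by ELISA kit (sensitivity 1,12 […]) from a standard curve. Untreated cells as negative control, LPS-only as positive control. At least triplicate.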

[12] = target: Amyloid-beta precursor protein (Homo sapiens) (UniProt P05067); experiment: Inhibition of amyloid beta (1 to 42) (unknown origin) self-induced aggregation at 50 uM by Thioflavin T based fluorometric assay relative to control
Procedure, shortened: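 Thioflavin T fluorometric assay of Aβ1-42 self-aggregation, with inhibitor and Aβ42 both at 50 (equimolar). Samples dissolved in DMSO. Result given as % inhibition, mean of two independent experiments each run in triplicate.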

[13] = Induction of apoptosis in mouse 3T3 cells assessed as necrotic cells at 10 uM measured after 24 hrs by Annexin V-FITC/propidium iodide staining based flow cytometry (reference value: 0%); type: cell-based; conditions: 3t3, 24 h
Procedure, shortened: (§4)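 3T3 fibroblasts exposed to compound for 24 h, with untreated cells as negative control. Cells trypsinized, PBS-washed, stained with Annexin V-FITC and PI by kit protocol, then analysed by flow cytometry. Populations: live (Annexin−/PI−), early apoptotic (Annexin+/PI−), late apoptotic (Annexin+/PI+) and dead (Annexin−/PI+). Percentages given as mean ± SD.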

[14] = Induction of apoptosis in mouse 3T3 cells assessed as late apoptotic cells at 10 uM measured after 24 hrs by Annexin V-FITC/propidium iodide staining based flow cytometry (reference value: 0.1 to 0.13%); type: cell-based; conditions: 3t3, 24 h; procedure, shortened: as §4
[15] = Induction of apoptosis in mouse 3T3 cells assessed as viable cells at 10 uM measured after 24 hrs by Annexin V-FITC/propidium iodide staining based flow cytometry (reference value: 98.83 to 99%); type: cell-based; conditions: read-out: Activity; procedure, shortened: as §4
[16] = Induction of apoptosis in mouse 3T3 cells assessed as early apoptotic cells at 10 uM measured after 24 hrs by Annexin V-FITC/propidium iodide staining based flow cytometry (Rvb <= 0.97%); type: cell-based; conditions: 3t3, 24 h; procedure, shortened: as §4
[17] = Cytotoxicity against mouse 3T3 cells assessed as cell viability at 0.1 uM measured after 24 hrs by MTT assay relative to control; type: cell-based; conditions: read-out: Activity
Procedure, shortened: (§5)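 3T3 fibroblasts (ATCC CCL92) grown as adherent monolayers in DMEM with 10% inactivated FBS, 2 mM L-glutamine and penicillin/streptomycin at 37 °C, 5% CO2. Cells exposed to compounds for 24 h. MTT added for 4 h, formazan dissolved in SDS for 24 h, OD read at 570 nm. Viability given as % of untreated OD; at least triplicate, mean ± SD.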

[18] = Cytotoxicity against mouse 3T3 cells assessed as cell viability at 1 uM measured after 24 hrs by MTT assay relative to control; type: cell-based; conditions: read-out: Activity; procedure, shortened: as §5
[19] = Cytotoxicity against mouse 3T3 cells assessed as cell viability at 10 uM measured after 24 hrs by MTT assay relative to control; type: cell-based; conditions: read-out: Activity; procedure, shortened: as §5
Acetylcholinesterase [20] = target: Acetylcholinesterase (Electrophorus electricus, UniProt O42275); experiment: Inhibition of electric eel AChE using acetylthiocholine iodide as substrate preincubated for 10 mins followed by substrate addition and measured for 10 mins by Ellman's method
Acetylcholinesterase [21] = target: Acetylcholinesterase (Homo sapiens, UniProt P22303); experiment: Inhibition of recombinant human AChE expressed in HEK293 cells using acetylthiocholine iodide as substrate preincubated for 10 mins followed by substrate addition and measured for 10 mins by Ellman's method
Sequence of Acetylcholinesterase (Homo sapiens, UniProt P22303) (P22303 whole entry): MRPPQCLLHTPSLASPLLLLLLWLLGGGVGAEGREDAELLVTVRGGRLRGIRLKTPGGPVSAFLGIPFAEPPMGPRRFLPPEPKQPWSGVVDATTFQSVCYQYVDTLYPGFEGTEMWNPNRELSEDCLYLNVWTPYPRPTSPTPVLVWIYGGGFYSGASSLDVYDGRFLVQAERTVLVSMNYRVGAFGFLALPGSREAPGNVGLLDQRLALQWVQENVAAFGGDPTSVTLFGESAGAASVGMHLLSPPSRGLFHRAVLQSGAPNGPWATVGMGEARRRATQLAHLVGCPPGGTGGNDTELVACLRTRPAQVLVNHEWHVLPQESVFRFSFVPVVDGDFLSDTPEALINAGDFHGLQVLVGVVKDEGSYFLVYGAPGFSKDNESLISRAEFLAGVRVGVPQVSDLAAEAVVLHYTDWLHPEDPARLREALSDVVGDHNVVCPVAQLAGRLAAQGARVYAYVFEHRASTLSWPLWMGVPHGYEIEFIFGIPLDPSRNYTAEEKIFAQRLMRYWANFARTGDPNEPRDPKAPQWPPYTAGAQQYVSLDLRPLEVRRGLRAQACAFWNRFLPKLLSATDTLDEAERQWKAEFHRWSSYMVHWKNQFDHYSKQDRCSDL

Sequence of Amyloid-beta precursor protein (Homo sapiens) (P05067 whole entry): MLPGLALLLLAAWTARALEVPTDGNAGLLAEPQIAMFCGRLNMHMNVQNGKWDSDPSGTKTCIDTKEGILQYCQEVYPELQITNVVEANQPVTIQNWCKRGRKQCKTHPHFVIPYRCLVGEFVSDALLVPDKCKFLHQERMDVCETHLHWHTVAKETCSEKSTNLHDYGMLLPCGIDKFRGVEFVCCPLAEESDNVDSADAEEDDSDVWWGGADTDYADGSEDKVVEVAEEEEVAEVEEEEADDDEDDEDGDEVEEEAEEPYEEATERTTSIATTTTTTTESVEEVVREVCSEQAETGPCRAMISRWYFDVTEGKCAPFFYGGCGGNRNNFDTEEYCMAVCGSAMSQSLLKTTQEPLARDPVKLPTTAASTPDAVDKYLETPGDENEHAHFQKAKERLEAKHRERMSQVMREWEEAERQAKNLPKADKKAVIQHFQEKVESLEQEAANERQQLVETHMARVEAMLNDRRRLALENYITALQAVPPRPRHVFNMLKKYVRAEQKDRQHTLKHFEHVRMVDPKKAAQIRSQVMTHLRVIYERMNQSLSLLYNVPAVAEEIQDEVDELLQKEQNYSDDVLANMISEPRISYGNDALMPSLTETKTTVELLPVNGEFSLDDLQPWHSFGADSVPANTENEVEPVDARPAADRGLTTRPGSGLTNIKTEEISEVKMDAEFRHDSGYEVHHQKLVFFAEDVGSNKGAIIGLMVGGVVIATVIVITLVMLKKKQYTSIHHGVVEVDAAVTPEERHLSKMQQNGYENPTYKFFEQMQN
Sequence of Cholinesterase (Equus caballus) (P81908 whole entry): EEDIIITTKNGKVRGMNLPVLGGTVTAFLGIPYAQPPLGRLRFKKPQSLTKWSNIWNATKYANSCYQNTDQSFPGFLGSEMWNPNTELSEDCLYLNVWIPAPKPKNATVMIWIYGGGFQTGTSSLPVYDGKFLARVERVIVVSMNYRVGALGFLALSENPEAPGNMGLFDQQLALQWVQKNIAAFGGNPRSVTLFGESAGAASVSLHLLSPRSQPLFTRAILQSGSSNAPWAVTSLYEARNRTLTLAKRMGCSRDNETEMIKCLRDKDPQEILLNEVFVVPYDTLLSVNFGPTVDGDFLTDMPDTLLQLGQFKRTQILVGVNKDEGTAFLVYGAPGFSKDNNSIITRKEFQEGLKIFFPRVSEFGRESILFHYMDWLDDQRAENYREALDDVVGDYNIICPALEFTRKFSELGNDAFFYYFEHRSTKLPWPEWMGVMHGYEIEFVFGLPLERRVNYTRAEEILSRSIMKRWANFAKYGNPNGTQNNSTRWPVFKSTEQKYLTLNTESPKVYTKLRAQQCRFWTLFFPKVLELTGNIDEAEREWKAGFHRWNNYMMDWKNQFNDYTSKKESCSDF
Sequence of Acetylcholinesterase (Electrophorus electricus) (O42275 24-633 limits assumed): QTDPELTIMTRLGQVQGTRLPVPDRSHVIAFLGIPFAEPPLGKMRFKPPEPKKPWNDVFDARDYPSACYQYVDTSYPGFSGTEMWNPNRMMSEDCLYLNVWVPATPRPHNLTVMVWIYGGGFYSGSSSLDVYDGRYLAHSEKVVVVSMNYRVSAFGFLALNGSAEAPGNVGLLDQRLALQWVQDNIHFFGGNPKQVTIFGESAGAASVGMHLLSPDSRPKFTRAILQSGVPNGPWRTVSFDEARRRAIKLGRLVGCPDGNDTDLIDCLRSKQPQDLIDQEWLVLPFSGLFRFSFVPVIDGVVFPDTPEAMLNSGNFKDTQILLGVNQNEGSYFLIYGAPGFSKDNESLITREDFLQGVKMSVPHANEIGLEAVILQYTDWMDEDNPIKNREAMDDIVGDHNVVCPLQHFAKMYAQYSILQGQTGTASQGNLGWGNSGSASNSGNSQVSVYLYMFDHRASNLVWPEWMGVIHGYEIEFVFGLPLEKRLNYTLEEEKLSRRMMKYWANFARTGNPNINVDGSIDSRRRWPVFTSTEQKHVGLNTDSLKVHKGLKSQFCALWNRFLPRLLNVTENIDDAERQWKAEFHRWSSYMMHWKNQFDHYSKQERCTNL
Sequence of Cholinesterase (Homo sapiens, UniProt P06276) (P06276 whole entry): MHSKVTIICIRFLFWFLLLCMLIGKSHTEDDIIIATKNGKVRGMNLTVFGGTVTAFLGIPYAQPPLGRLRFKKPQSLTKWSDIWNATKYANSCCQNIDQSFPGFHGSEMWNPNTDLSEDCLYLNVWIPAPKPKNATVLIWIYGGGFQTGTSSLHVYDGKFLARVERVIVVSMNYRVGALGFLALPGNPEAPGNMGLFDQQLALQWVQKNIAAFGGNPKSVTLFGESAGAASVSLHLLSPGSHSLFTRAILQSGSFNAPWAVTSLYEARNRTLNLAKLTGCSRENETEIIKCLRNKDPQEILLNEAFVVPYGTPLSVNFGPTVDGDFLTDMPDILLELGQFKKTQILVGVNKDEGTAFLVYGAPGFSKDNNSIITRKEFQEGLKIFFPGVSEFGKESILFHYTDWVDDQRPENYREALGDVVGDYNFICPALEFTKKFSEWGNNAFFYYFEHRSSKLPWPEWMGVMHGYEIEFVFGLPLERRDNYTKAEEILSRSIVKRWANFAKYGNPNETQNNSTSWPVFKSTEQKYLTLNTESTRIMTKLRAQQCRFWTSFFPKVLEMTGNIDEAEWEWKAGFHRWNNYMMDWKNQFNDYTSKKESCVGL
Sequence of Acetylcholinesterase (Electrophorus electricus, UniProt O42275) (O42275 whole entry): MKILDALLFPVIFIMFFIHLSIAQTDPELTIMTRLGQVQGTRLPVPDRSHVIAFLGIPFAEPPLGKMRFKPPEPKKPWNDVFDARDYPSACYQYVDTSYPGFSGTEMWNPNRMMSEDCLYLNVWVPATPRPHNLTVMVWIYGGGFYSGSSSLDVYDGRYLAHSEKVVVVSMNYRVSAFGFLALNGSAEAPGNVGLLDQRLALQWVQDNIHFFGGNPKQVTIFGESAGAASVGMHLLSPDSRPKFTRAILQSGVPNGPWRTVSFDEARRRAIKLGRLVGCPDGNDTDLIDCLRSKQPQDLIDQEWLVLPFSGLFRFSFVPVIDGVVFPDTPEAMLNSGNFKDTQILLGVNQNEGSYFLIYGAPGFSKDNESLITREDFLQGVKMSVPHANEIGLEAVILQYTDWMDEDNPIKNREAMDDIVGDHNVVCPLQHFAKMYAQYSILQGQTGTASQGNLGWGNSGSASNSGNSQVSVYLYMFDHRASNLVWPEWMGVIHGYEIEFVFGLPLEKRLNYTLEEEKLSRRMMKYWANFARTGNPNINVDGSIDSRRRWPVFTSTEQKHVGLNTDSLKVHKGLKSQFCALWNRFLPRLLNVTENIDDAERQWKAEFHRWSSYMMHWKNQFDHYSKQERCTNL
Sequence of Cholinesterase (Equus caballus, UniProt P81908) (P81908 whole entry): as the sequence (P81908 whole entry) above

| Structure (SMILES) | inhibition [1] [%] | inhibition [2] [%] | Activity (Homo sapiens [5]) [%] | Activity (Homo sapiens [6]) [%] | Activity [7] [equiv] | Activity (THP-1 [8]) | Activity (THP-1 [9]) | Activity (THP-1 [10]) | Activity (THP-1 [11]) | inhibition [12] [%] | Activity [13] | Activity [14] [%] | viability at 24 h, 10 µM [15] [%] | Activity [16] [%] | viability at 24 h, 0.1 µM [17] [%] | viability at 24 h, 1 µM [18] [%] | viability at 24 h, 10 µM [19] [%] | further results |
| --- | --- | --- | --- | --- | --- | --- | --- | --- | --- | --- | --- | --- | --- | --- | --- | --- | --- | --- |
| Cn1c(=O)sc2cc(NC(=O)CCCCN3CCC(c4ccccc4)CC3)ccc21 | 30 | 96 | 98.4 | 81.5 | 2.61 | Active | Active | Active | Active | 55.6 | <= 0.23% | 0.33 | 93.8 | 1.73 | 98.9 | 97.1 | 93.6 | IC50 (Cholinesterase [3]): 2980 nM; IC50 (Cholinesterase [4]): 2560 nM |
| COc1cc2c(cc1OC)C(=O)C(CC1CCN(Cc3ccccc3)CC1)C2 (configuration not stated) | – | – | 95.4 | 90.2 | – | Active | Active | Active | Active | – | – | – | – | – | – | – | – | – |
| Cn1c(=O)sc2cc(C(=O)CCN3CCN(Cc4ccccc4)CC3)ccc21 | 99 | < 10 | – | – | 3.7 | Active | Active | Active | Active | 57.5 | 0.4% | 0.1 | 98.3 | 1.03 | 102 | 99.3 | 92.6 | IC50 (Acetylcholinesterase [20]): 340 nM; IC50 (Acetylcholinesterase [21]): 460 nM |
